Measured values: ChEMBL document CHEMBL5338774, “Quinazoline-2-Carboxamides as Selective PET Radiotracers for Matrix Metalloproteinase-13 Imaging in Atherosclerosis” (J Med Chem, 2023)

How the values were obtained:
[1] = Drug distribution in western atherogenic diet fed ApoE-/- mouse pancreas at […], iv administered as bolus injection measured for 30 mins by gamma counter analysis; format: ADME, organism-based; details: in vivo, 0.5 h
Method in brief: (§1)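 Diet-fed male ApoE-/- mice (39 ± 5 g, n = 4-6) under 2% isoflurane received radiotracer (~7.5 MBq, 100-200 µL) IV by tail-vein bolus over 30 s. After 30 min, blood was taken by cardiac puncture, then PBS/formalin perfusion and organ dissection. Uptake is decay-corrected %ID normalized to tissue mass (%ID/g).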

[2] = Drug distribution in western atherogenic diet fed ApoE-/- mouse kidney at […], iv administered as bolus injection measured for 60 mins by PET analysis; format: ADME, organism-based; details: in vivo, 1 h
Method in brief: (§2)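 A 10 min transmission scan preceded tail-vein IV bolus of radiotracer (~7.5 MBq, over 30 s) in diet-fed ApoE-/- mice. Dynamic whole-body PET ran for 60 min (4×15 s, 4×1 min, 11×5 min frames), corrected for attenuation and scatter, 3D-OSEM/MAP reconstruction. Volumetric organ ROIs gave %ID·cc⁻¹ time-activity curves; n = 2 per group.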

[3] = Drug distribution in western atherogenic diet fed ApoE-/- mouse liver at […], iv administered as bolus injection measured for 30 mins by gamma counter analysis; format: ADME, organism-based; details: in vivo, 0.5 h; method in brief: as §1
[4] = Octanol/PBS distribution coefficient, logD of compound at pH 7.4 incubated for 10 mins under shaking condition by gamma counter analysis; format: physicochemical
Method in brief: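 Radiotracer partitioning between 1-octanol and 1× PBS at pH 7.4. Mean ± standard error of two independent experiments, each in quadruplicate.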

[5] = Drug distribution in western atherogenic diet fed ApoE-/- mouse fat tissue at […], iv administered as bolus injection measured for 30 mins by gamma counter analysis; format: ADME, organism-based, Adipose tissue; details: in vivo, 0.5 h; method in brief: as §1
[6] = Drug excretion in western atherogenic diet fed ApoE-/- mouse urine at […], iv administered as bolus injection measured for 60 mins by PET analysis; format: ADME, organism-based; details: in vivo, 1 h; method in brief: as §2
[7] = Stability in western atherogenic diet fed ApoE-/- mouse plasma assessed as intact compound level at ~75 MBq, iv administered as bolus injection pretreated with 6-fluoro-N-(4-fluoro-3-methylphenyl)methyl)-5-(2-fluoroethoxy)-4-oxo-3,4-dihydroquinazoline-2-carboxamide followed by tracer addition and measured after 30 mins by gamma counter analysis; format: ADME, organism-based; details: read-out: Stability
Method in brief: (§3)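 Blood was drawn by cardiac puncture into K₂EDTA tubes 30 min after IV radiotracer in diet-fed ApoE-/- mice. Optional IV pretreatment 15 min before: unlabelled analogue 2.5 mg/kg or WAY170523 7.5 mg/kg. Pooled protein-free plasma was spiked with standard and run on radio-HPLC (C18, ammonium formate/ACN). Fractions were collected each minute and gamma-counted to give the parent fraction.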

[8] = Stability of compound in 10% EtOH/saline assessed as compound degradation measured upto 75 mins by analytical radio-HPLC analysis; format: physicochemical; details: buffer, 1.25 h
Method in brief: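 Radiotracer formulated in 10% EtOH/0.9% saline was held at room temperature up to 75 min. Samples were analysed by analytical radio-HPLC (C18, 0.1 M ammonium formate/ACN gradient, 1 mL·min⁻¹).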

[9] = Tmax in western atherogenic diet fed ApoE-/- mouse blood at […], iv administered as bolus injection measured for 60 mins by PET analysis; format: ADME, organism-based; details: in vivo, 1 h; method in brief: as §2
[10] = Drug distribution in western atherogenic diet fed ApoE-/- mouse liver at […], iv administered as bolus injection measured for 60 mins by PET analysis; format: ADME, organism-based; details: in vivo, 1 h; method in brief: as §2
[11] = Drug distribution in western atherogenic diet fed ApoE-/- mouse spleen at […], iv administered as bolus injection measured for 30 mins by gamma counter analysis; format: ADME, organism-based; details: in vivo, 0.5 h; method in brief: as §1
[12] = Drug distribution in western atherogenic diet fed ApoE-/- mouse blood assessed as compound remaining at 14 to 16 MBq, iv administered as bolus injection measured for 150 mins by gamma counter analysis; format: ADME, organism-based; details: in vivo, 2.5 h, dose 14-16 MBq
[13] = Drug distribution in western atherogenic diet fed ApoE-/- mouse aortic plaques assessed as reduction in radioactivity at […], iv administered as bolus injection pretreated with 6-fluoro-N-(4-fluoro-3-methylphenyl)methyl)-5-(2-fluoroethoxy)-4-oxo-3,4-dihydroquinazoline-2-carboxamide for 15 mins followed by tracer addition and measured after 30 mins by Oil Red O staining based autoradiography relative to control; format: ADME, organism-based, Aorta; design: scale not given: the % may be the effect or the level left; details: in vivo, 0.5 h
Method in brief: (§4)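 Male ApoE-/- mice were fed a western atherogenic diet from 8 weeks of age for 13-16 weeks. Radiotracer (~7.5 MBq) was given IV by tail-vein bolus over 30 s. Blocking: unlabelled tracer analogue (2.5 mg/kg; DMA/propylene glycol/PEG400/water) or WAY170523 (7.5 mg/kg; DMSO/PEG400/water), both IV 15 min before. At 30 min, perfused aortae were exposed to a phosphor screen for 10 half-lives (%ID·mm⁻²), with ORO staining.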

[14] = Drug distribution in western atherogenic diet fed ApoE-/- mouse blood assessed as compound remaining at […], iv administered as bolus injection measured for 30 mins by gamma counter analysis; format: ADME, organism-based; details: in vivo, 0.5 h; method in brief: as §1
[15] = Drug distribution in western atherogenic diet fed ApoE-/- mouse myocardium assessed as myocardial retention at […], iv administered as bolus injection measured for 60 mins by PET analysis; format: ADME, organism-based; details: in vivo, 1 h; method in brief: as §2
[16] = Drug distribution in western atherogenic diet fed ApoE-/- mouse aortic plaques at […], iv administered as bolus injection pretreated with N-(2-(4-(N-benzyl-N-(2-(hydroxycarbamoyl)-4,6-dimethylphenyl)sulfamoyl)phenoxy)ethyl)benzofuran-2-carboxamide for 15 mins followed by tracer addition and measured after 30 mins by Oil Red O staining based autoradiography; format: ADME, organism-based, Aorta; details: in vivo, 0.5 h; method in brief: as §4
[17] = Drug distribution in western atherogenic diet fed ApoE-/- mouse brain at […], iv administered as bolus injection measured for 30 mins by gamma counter analysis; format: ADME, organism-based; details: in vivo, 0.5 h; method in brief: as §1
[18] = Drug distribution in western atherogenic diet fed ApoE-/- mouse lung at […], iv administered as bolus injection measured for 30 mins by gamma counter analysis; format: ADME, organism-based; details: in vivo, 0.5 h; method in brief: as §1
[19] = Stability in western atherogenic diet fed ApoE-/- mouse plasma assessed as intact compound level at ~75 MBq, iv administered as bolus injection pretreated with N-(2-(4-(N-benzyl-N-(2-(hydroxycarbamoyl)-4,6-dimethylphenyl)sulfamoyl)phenoxy)ethyl)benzofuran-2-carboxamide followed by tracer addition and measured after 30 mins by gamma counter analysis; format: ADME, organism-based; details: read-out: Stability; method in brief: as §3
[20] = Drug distribution in western atherogenic diet fed ApoE-/- mouse aortic plaques assessed as reduction in radioactivity at […], iv administered as bolus injection pretreated with N-(2-(4-(N-benzyl-N-(2-(hydroxycarbamoyl)-4,6-dimethylphenyl)sulfamoyl)phenoxy)ethyl)benzofuran-2-carboxamide for 15 mins followed by tracer addition and measured after 30 mins by Oil Red O staining based autoradiography relative to control; format: ADME, organism-based, Aorta; design: scale not given: the % may be the effect or the level left; details: in vivo, 0.5 h; method in brief: as §4
[21] = Drug distribution in western atherogenic diet fed ApoE-/- mouse muscle tissue at […], iv administered as bolus injection measured for 30 mins by gamma counter analysis; format: ADME, organism-based; details: in vivo, 0.5 h; method in brief: as §1
[22] = Drug distribution in western atherogenic diet fed ApoE-/- mouse stomach at […], iv administered as bolus injection measured for 30 mins by gamma counter analysis; format: ADME, organism-based; details: in vivo, 0.5 h; method in brief: as §1
[23] = Drug distribution in western atherogenic diet fed ApoE-/- mouse aortic plaques at […], iv administered as bolus injection measured for 30 mins by Oil Red O staining based autoradiography; format: ADME, organism-based, Aorta; details: in vivo, 0.5 h; method in brief: as §4
[24] = Drug distribution in western atherogenic diet fed ApoE-/- mouse bone at […], iv administered as bolus injection measured for 30 mins by gamma counter analysis; format: ADME, organism-based, Bone element; details: in vivo, 0.5 h; method in brief: as §1
[25] = Drug distribution in western atherogenic diet fed ApoE-/- mouse aortic plaques at […], iv administered as bolus injection pretreated with 6-fluoro-N-(4-fluoro-3-methylphenyl)methyl)-5-(2-fluoroethoxy)-4-oxo-3,4-dihydroquinazoline-2-carboxamide for 15 mins followed by tracer addition and measured after 30 mins by Oil Red O staining based autoradiography; format: ADME, organism-based, Aorta; details: in vivo, 0.5 h; method in brief: as §4
[26] = Drug distribution in western atherogenic diet fed ApoE-/- mouse myocardium assessed as compound remaining at […], iv administered as bolus injection measured for 30 mins by gamma counter analysis; format: ADME, organism-based; details: in vivo, 0.5 h; method in brief: as §1
[27] = Stability in western atherogenic diet fed ApoE-/- mouse plasma assessed as intact compound level at ~75 MBq, iv administered as bolus injection and measured after 30 mins by gamma counter analysis; format: ADME, organism-based; details: read-out: Stability; method in brief: as §3
[28] = Drug distribution in western atherogenic diet fed ApoE-/- mouse urinary bladder at […], iv administered as bolus injection measured for 60 mins by PET analysis; format: ADME, organism-based; details: in vivo, 1 h; method in brief: as §2
[29] = Drug distribution in western atherogenic diet fed ApoE-/- mouse intestine at […], iv administered as bolus injection measured for 30 mins by gamma counter analysis; format: ADME, organism-based; details: in vivo, 0.5 h; method in brief: as §1
[30] = Drug distribution in western atherogenic diet fed ApoE-/- mouse kidney at […], iv administered as bolus injection measured for 30 mins by gamma counter analysis; format: ADME, organism-based; details: in vivo, 0.5 h; method in brief: as §1
[31] = Drug distribution in western atherogenic diet fed ApoE-/- mouse intestine at […], iv administered as bolus injection measured for 60 mins by PET analysis; format: ADME, organism-based; details: in vivo, 1 h; method in brief: as §2

SMILES	Drug uptake [1]	Drug uptake [2] [%ID/cc]	Drug uptake [3] [% ID/g]	logD at 10 min [4]	Drug uptake [5]	Stability [8]	Tmax [9] [s]	Drug uptake [10] [%ID/cc]	Drug uptake [11]	Drug uptake [14] [% ID/g]	Drug uptake [15] [%ID/cc]	Drug uptake [17]	Drug uptake [18]	Drug uptake [21]	Drug uptake [22]	Drug uptake [23] [%ID.m^-2]	Drug uptake [24]	Drug uptake [26]	remaining at 0.5 h [27] [%]	also measured
Cc1cc(CNC(=O)c2nc3ccc(F)c(OCC[18F])c3c(=O)[nH]2)ccc1F	2.14 % ID/g	4.42	3.32	3.09	~ 2 % ID/g	Stable	37.5	6.43	~ 2 % ID/g	3.28	< 0.5	~ 2 % ID/g	~ 2 % ID/g	~ 2 % ID/g	~ 2 % ID/g	270	~ 2 % ID/g	~ 1 % ID/g	78	Drug excretion [6]: Active; remaining at 0.5 h [7]: 78%; Drug uptake [12]: Active; Activity [13]: 23%; Drug uptake [16]: 173.4 %ID.m^-2; remaining at 0.5 h [19]: 87%; Activity [20]: 36%; Drug uptake [25]: 208.2 %ID.m^-2
[11CH3]Oc1cccc(CNC(=O)c2nc3ccc(F)c(OCCc4ccc(C(=O)O)cc4)c3c(=O)[nH]2)c1	~ 2 % ID/g	21.01	7.29	1.16	~ 2 % ID/g	Stable	37.5	25.29	2.11 % ID/g	0.49	< 0.5	~ 2 % ID/g	~ 2 % ID/g	~ 2 % ID/g	~ 2 % ID/g	52.97	~ 2 % ID/g	~ 1 % ID/g	86	Drug uptake [28]: Not Active; Drug uptake [29]: 53.05 % ID/g; Drug uptake [30]: 30.95 % ID/g; Drug uptake [31]: Active
